Results from PubChem BioAssay AID504338 (NMMLSC, 2011).
Where “and” joins values, the source holds several entries; their conditions need not be identical. Equal entries are not always repeated. Unmarked numbers belong to inactive results.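 How the source made its calls: active means GFP response vs DMSO above 150% with enough events counted; inconclusive means fewer than 70 events counted for a yeast strain; inactive means the rest.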

Assay: yeast TOR reporter LAP4-GFP retest – cell-based, third cherry pick, flow cytometry, confirmation (AID 504338);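 further: ratio to plate DMSO wells so 100% equals DMSO level rather than 0%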
Conditions: S. cerevisiae LAP4-GFP strain, 3 h, at 10 µM, hits give high values
Procedure, shortened: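 System: Saccharomyces cerevisiae strain expressing LAP4-GFP fusion protein. Quantity: cells at 0.2 OD600. Medium: synthetic complete medium. Read-out basis: median GFP fluorescence as percent of plate DMSO-well average. Signal: high-throughput flow cytometry of GFP, single-cell scatter gate. Schedule: 3 h treatment, 30 °C. Dosing: single compound dose, 10 µM final.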

Structure (SMILES) | GFP response vs DMSO
O=C(Nc1ccccc1)ON=C1c2ccccc2-c2ccccc21 | 106%
CCC(=O)Nn1cnc2c(c1=O)C1(CCCCC1)Cc1ccccc1-2 | 101%
CN(C)CCCNc1cc(O)c2ncccc2c1 | 110%
COc1cc(OC)cc(C(=O)Nc2ccc(-c3nc4ccccc4o3)cc2)c1 | 106%
C/C(=C\C(=O)c1ccc(Cl)cc1)Nc1ccc(Br)cc1 | 101%
O=C(Nc1ccccc1)O/N=C1/CCCc2occc21 | 107%
CC(=O)Nc1ccc(-c2nc3cc(Cl)ccc3o2)cc1 | 104%
Cc1ccc(Nc2nc(N)[nH]c(=O)c2N=O)cc1 | 104%
FC(F)Oc1cccc2cccnc12 | 101%
CC(=O)Nn1cnc2c(c1=O)C1(CCCC1)Cc1ccccc1-2 | 103%
COc1ccc(NC(=O)ON=C2c3ccccc3-c3ccccc32)cc1 | 104%
O=C(O)c1ccc2cccc(O)c2n1 | 100%
CCc1c(C)nc2c(OC)cccc2c1Cl | 104%
O=C(Nc1cccc(Cl)c1)ON=C1c2ccccc2-c2ccccc21 | 107%
COc1ccccc1-c1cc(C(F)(F)F)nc(S(=O)(=O)CCCC(=O)NC(C)C)n1 | 101% and 104%
CNc1nc(N)c([N+](=O)[O-])c(Nc2ccccc2OC)n1 | 111%
CC(=O)C(CC(=O)N1CCCC1)C(=O)Nc1ccc(Cl)cc1 (centres undefined) | 108%
Cc1ccc(NC(=O)O/N=C2\CCCCC2c2ccc([N+](=O)[O-])cc2[N+](=O)[O-])cc1 (centres undefined) | 103%
COCCNc1nc(N)c([N+](=O)[O-])c(Nc2ccc(F)cc2)n1 | 106%
C[n+]1cccc2c(Br)ccc([O-])c21 | 104%

Structure (SMILES) | GFP response vs DMSO
Cc1cc(C)c2ccc(N)nc2c1O | 97.2%
Cc1cccc(Nc2cc(=O)[nH]c(=O)[nH]2)c1 | 106%
Cn1c(NCCCO)nc2c(c1=O)C1(CCCCC1)Cc1ccccc1-2 | 104%
Nc1nc(NCCOCCO)nc(Nc2cccc(F)c2)c1[N+](=O)[O-] | 104%
CSc1nc(Nc2ccc(Cl)cc2)c(C#N)c(=O)[nH]1 | 106%
O=C(/C=C/Nc1cccc(O)c1)c1ccccc1 | 111%
CC(=O)CC(=O)Nc1ccc(C(N)=O)cc1 | 101%
COc1ccc(OC)c2c(=O)cc(C(=O)O)[nH]c12 | 104%
COCC(C)NC(=O)CCS(=O)(=O)c1nc(-c2ccc(OC)cc2)cc(C(F)(F)F)n1 (centres undefined) | 104%
COC(=O)c1cc(=O)c2cccc(OC)c2[nH]1 | 101%
Cc1ccc(Nc2cc(=O)[nH]c(=O)[nH]2)cc1C | 104%
Oc1ccc(Cl)c2cccnc12 | 110%
O=C(N/N=C/c1ccccc1)c1cccc2ccccc12 | 103%
CNc1nc(N)c([N+](=O)[O-])c(Nc2cccc(Cl)c2)n1 | 131%
Cc1ccc(-c2cc(C(F)F)nc(S(C)(=O)=O)n2)cc1 | 114%
Cc1ccc2nc(-c3ccc(NC(=O)c4cccnc4)cc3)oc2c1 | 103%
CC(=O)NC(C)c1cc(Cl)c2cccnc2c1O (centres undefined) | 101%
Nn1cnc2c(c1=O)C1(CCCCC1)Cc1ccccc1-2 | 97.2%
COc1ccc(N/C=C/C(=O)c2ccc(Cl)cc2)cc1 | 110%
